In PMC12400138 (Molecular and Clinical Oncology, 2025):
Read-outs that look alike come from different tables or passages of the source.

What was measured:
[1] = test system: HK1; assay: MTS assay, HK1; format: cell-based, human; details: read-out: IC50 value
Outline: (§1)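 Cell lines were seeded per well in 96-well plates: C666-1 at 30,000, HK1 at 10,000, NP69SV40T at 15,000 and NP460hTert at 15,000. After 2 h at 37°C in 5% CO2, test compound was added at 0.8-200 nM (rocaglates) or 0.15-20 µM (second compound). Vehicle was 0.1% DMSO final, or NaH2PO4. MTS was added after 1-3 days for 1-4 h, reading A490 minus A630. IC50 was fitted from % signal versus vehicle.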

[2] = test system: C666-1; assay: MTS assay, C666-1; format: cell-based, human
Outline: as §1

[3] = test system: NP460hTert; assay: MTS assay, NP460hTert; format: cell-based, human; details: read-out: IC50 value
Outline: as §1

[4] = test system: NP69SV40T; assay: MTS assay, NP69SV40T; format: cell-based, human; details: read-out: IC50 value
Outline: as §1

[5] = test system: HK1; assay: Flow cytometric analysis of cell cycle progression; format: cell-based, human
Outline: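 HK1 cells were seeded at 1.0x10^5 cells/0.5 ml/well in 12-well plates. After 2 h, test compound was added at 5 nM, 10 nM or 1 µM, alone or combined. Exposure lasted 2-3 days. Adherent and floating cells were pelleted and stained in hypotonic buffer (propidium iodide, RNase A, sodium citrate, Triton X) on ice, in the dark, for 10 min. ≥10,000 events were acquired by flow cytometry, and DNA-content histograms were modelled for cycle phases.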

[6] = test system: NPC cell lines or nasopharyngeal epithelial cells; assay: MTS assay, summary over cell lines; format: cell-based; details: Homo sapiens, read-out: IC50 values
Outline: as §1

[7] = test system: normal bone marrow cells; details: 1 µΜ, two days; cited from earlier work
[8] = advanced hematologic malignancy patients; phase I dose-escalation; cited from earlier work
[9] = test system: HK1; assay: FITC Annexin V/PI apoptosis assay; format: cell-based, human; details: 3 days post-treatment, 1 μM
Outline: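 HK1 cells were seeded at 1.0x10^5 cells/0.5 ml/well in 12-well plates. After ~2 h, test compound was added at 5 nM, 10 nM or 1 µM, alone or combined, for 3 days. Adherent and floating cells were stained with FITC-Annexin V and PI in binding buffer for 15 min in the dark. Samples were diluted, kept on ice and analysed by flow cytometry, acquiring 10,000 events per sample.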

[10] = toxicity studies mostly in murine models; cited from earlier work
[11] = silvestrol 5 nM, episilvestrol 10 nM or combination with 1 µM CX-5461

COC(=O)[C@H]1[C@@H](O)[C@@]2(O)c3c(OC)cc(O[C@@H]4O[C@@H]([C@@H](O)CO)CO[C@H]4OC)cc3O[C@@]2(c2ccc(OC)cc2)[C@@H]1c1ccccc1 [Episilvestrol, episilvestrol]
IC50 ([1]; HK1, 1 day post-treatment): 60 nM
IC50 ([1]; HK1, 2 days post-treatment): 13 nM
IC50 ([1]; HK1, 3 days post-treatment): 10 nM
IC50 ([2]; read-out: IC50 value, 1 day post-treatment): 56 nM
IC50 ([2]; read-out: IC50 value, 2 days post-treatment): 18 nM
IC50 ([2]; read-out: IC50 value, 3 days post-treatment): 10 nM
IC50 ([3]; NP460hTert, 1 day post-treatment): 14 nM
IC50 ([3]; NP460hTert, 2 days post-treatment): 20 nM
IC50 ([3]; NP460hTert, 3 days post-treatment): 10 nM
IC50 ([4]; NP69SV40T, 1 day post-treatment): 68 nM
IC50 ([4]; NP69SV40T, 2 days post-treatment): 19 nM
IC50 ([4]; NP69SV40T, 3 days post-treatment): 10 nM
cell cycle arrest [5, 11]: arrested cells at G0/G1

Cc1cnc(CNC(=O)c2c(=O)c3ccc(N4CCCN(C)CC4)nc3n3c2sc2ccccc23)cn1 [CX-5461, reference compound]
IC50 [6]: 0.4 to 6 µM
IC50 ([1]; Homo sapiens, HK-1, 24 h): 2000 nM
IC50 ([1]; Homo sapiens, HK-1, 48 h): 1000 nM
cell death [7]: minimal cell death
IC50 ([3]; Homo sapiens, 24 h): 500 nM
IC50 ([3]; Homo sapiens, 48 h): 400 nM
tolerability [8]: well tolerated
% apoptosis (percentage of total apoptosis) [9]: < 20%
IC50 ([4]; Homo sapiens, 24 h): 6000 nM
IC50 ([4]; Homo sapiens, 48 h): 1000 nM
cell cycle arrest ([5]; 1 µM): arrested cells at S-phase and G2/M

COC(=O)[C@H]1[C@@H](O)[C@@]2(O)c3c(OC)cc(O[C@@H]4O[C@@H]([C@H](O)CO)CO[C@H]4OC)cc3O[C@@]2(c2ccc(OC)cc2)[C@@H]1c1ccccc1 [Silvestrol, silvestrol]
IC50 ([1]; Homo sapiens, HK-1, 24 h): 132 nM
IC50 ([1]; Homo sapiens, HK-1, 48 h): 7 nM
tolerability [10]: well tolerated
IC50 ([3]; Homo sapiens, 24 h): 9 nM
IC50 ([3]; Homo sapiens, 48 h): 9 nM
IC50 ([4]; Homo sapiens, 24 h): 58 nM
IC50 ([4]; Homo sapiens, 48 h): 8 nM
cell cycle arrest [5, 11]: arrested cells at G0/G1
